The test system of series [1] is MS2 coat protein. The experiment in a line: apparent Kd, MS2 coat protein; higher = weaker binding; RNA-MaP array; theophylline 2 mM where present. The gist of the method: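 Apparent Kd: the median of filtered binding-curve fits from single clusters. Designs were transcribed on Illumina sequencing-chip clusters by stalled E. coli RNA polymerase and titrated with SNAP-549-labelled MS2 coat protein from 0.7 or 1.5 nM, doubling to 3 µM, in 100 mM Tris-HCl pH 7.5, 80 mM KCl, 4 mM MgCl2, BSA, DTT, yeast tRNA and Tween-20. Each series ran without and then with constant ligand, and green signal was normalised to red-channel RNA signal and control-cluster median Fmax.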

Series [2] relates to MS2 coat protein. Description: apparent Kd, MS2 coat protein; higher = weaker binding; RNA-MaP array. The gist of the method:
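Sequenced DNA templates on an Illumina sequencing chip were transcribed into the designed RNAs. These were incubated at room temperature in Tris-HCl pH 7.5 buffer containing KCl, MgCl2, BSA, DTT, tRNA and Tween20 with fluorescently labeled MS2 coat protein at 1.5 nM to 3 μM, with or without input ligand. Apparent Kd is the median of binding-curve fits per cluster, and designs with fewer than 10 clusters measured were excluded.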

[3] abbreviates: designed as: ON switch for theophylline, no ligand.
Setting [4] is: ligand present: theophylline, designed as: ON switch for theophylline.
Setting [5] is: designed as: OFF switch for theophylline, no ligand.
[6] abbreviates: ligand present: theophylline, designed as: OFF switch for theophylline.
Setting [7] is: designed as: OFF switch for flavin mononucleotide, no ligand.
Setting [8] is: ligand present: flavin mononucleotide, designed as: OFF switch for flavin mononucleotide.
Where [9] appears, read: designed as: ON switch for flavin mononucleotide, no ligand.
Where [10] appears, read: ligand present: flavin mononucleotide, designed as: ON switch for flavin mononucleotide.

In the case of “AUCGUACCUGAUGAUACCAGCAAUUGCUCGUGACAUGAGGAUCACCCAUGUGACCAGUGAUGCCCUUGGCAGCAUGGUCGGUGCA”, the “apparent Kd” value is 97.1 nM in series [1] (setting [3]) and 13.3 nM in series [1] (setting [4]).
With “AAUAACAUGAGGAUCACCCAUGUAAAAGAUACCAGAGUGAUGAUCCUCCCUUGGCAGCUUAAACGCUAUUGGAAACAAUAGCGAA”, the “apparent Kd” value in series [1] (setting [3]) stood at 70.2 nM; in series [1] (setting [4]) it was 167 nM.
For “ACGUCACGUUUACUCGUGGUUUCGAUCGAUACCAGUAGCGAGAGUUACCCUUGGCAGCGACAUGAGGAUCACCCAUGUGCGAAGA”, the “apparent Kd” value was determined as 11.8 nM in series [1] (setting [5]) and 15.9 nM in series [1] (setting [6]).
“UUAGAUAUGACGGAUACCAGCGUGUUGUAGAACAUGAGGAUCACCCAUGUAGUGAUCGUGCGCCCUUGGCAGCUGGUAUGUUUGG”: the “apparent Kd” value was found to be 250 nM in series [1] (setting [3]) and 898 nM in series [1] (setting [4]).
With “ACGUCUCGAAAACUCGUAGUAACUAUAGAUACCAGUAGCGAGAGUUACCCUUGGCAGCUACAUGAGGAUCACCCAUGUACGAGGA”, the “apparent Kd” value in series [1] (setting [5]) was found to be 15.6 nM; in series [1] (setting [6]) it was 15 nM.
On to “ACUUUGUCGGGUGAUACCAGCCUCGGCAAAUCUCGUGCCGAACAUGAGGAUCACCCAUGUGGCCCUUGGCAGCACAUGACAACUC”, for which the “apparent Kd” value came out at 442 nM in series [1] (setting [3]) and 70 nM in series [1] (setting [4]).
Regarding “UGGAAAGCACAUGAGGAUCACCCAUGUGAUACCAGCUGAAACUAAGGCCCUUGGCAGCACAUGGUACCAACCCUUUGGUAGUCCA”, the “apparent Kd” value in series [1] (setting [5]) turned out to be 11.9 nM; in series [1] (setting [6]), 50.5 nM.
The like results for “CAUGAAGUAACUGAUACCAGUGUACUGACAUGAGGAUCACCCAUGUUGGGUUUUGUUGUACACCCUUGGCAGCAGAAUCUUUAUG” were, in that order, 69.1 nM and 110 nM.
With “UUAAGAGGAUAUCAAAUUUGAUUUUGUGAUACCAGAAUAAUUUUAUUCCCUUGGCAGCAUGACAUGAGGAUCACCCAUGUGUCUU”, the “apparent Kd” value in series [1] (setting [3]) worked out at 37 nM; in series [1] (setting [4]), 30 nM.
Consider “UGACAUUGCUCAGAUACCAGACAUGAGGAUCACCCAUGUACCAAGGUAAGAAAAUAACAUGUCCCUUGGCAGCUGAGCAAUGUCU”, for which the “apparent Kd” value in series [1] (setting [5]) was 16.2 nM; in series [1] (setting [6]) it was 240 nM.
Take “AGCAUUGUAACAGAUACCAGACUUUUAAUGCCUCUAAUAACAUGAGGAUCACCCAUGUAUGUCCCUUGGCAGCUGUUAUGAUGCA”: the figures for the “apparent Kd” value in series [1] (setting [5]) and in series [1] (setting [6]) were 115 nM and 220 nM, respectively.
As for “UUGUUUAGGAUAGGAUAUAGGUCUAAAAGUGAGUCGGACAUGAGGAUCACCCAUGUGGGUGCGAUCUAGAAGGAUCCGCCGCGG”, the “apparent Kd” value turned out to be 754 nM in series [2] (setting [7]) and 269 nM in series [2] (setting [8]).
For “UUCGACCACGAGAAGGUGACGAAGGCCGAUUGUCAAGGAUAUCGACACAUGAGGAUCACCCAUGUCAGAGCGGGACUAACUAAA”, the “apparent Kd” value in series [2] (setting [9]) stood at 22.6 nM; in series [2] (setting [10]), 12.8 nM.
For the sequence “ACUUAGAGAUAGAAGGAUGGAGUCAGGGUCCACAUAGGAUAUAUCUUGCACGAAACAUGAGGAUCACCCAUGUUGGAAUCCUCU”, the “apparent Kd” value in series [2] (setting [7]) is 30.4 nM; in series [2] (setting [8]), 27.8 nM.
As for “GGUACGGCAGGAUAUGGCCUGGACUACAUGAGGAUCACCCAUGUCUUGCAGAAUGUCUAGCCAGAAGGGCCAUGAA”, the “apparent Kd” value in series [2] (setting [7]) was 14.6 nM; in series [2] (setting [8]) it was 8.52 nM.
The like results for “GAUGCAACGCAGAAGGUAACCCAAUUAGGAGAUCUACAUGAGGAUCACCCAUGUAUUUGGAAAAUUAAGGAUAUGCCGAGGAUC” were, in that order, 14.7 nM and 19.5 nM.
In the case of “AGGCUUAAAAUGGAGGAUAUCUGUCGCAAAACAUGAGGAUCACCCAUGUACAUAAUGGGCACCACAGAGAAGGCCAUGUACUUUUC”, the “apparent Kd” value in series [2] (setting [9]) was found to be 27.5 nM; in series [2] (setting [10]), 11.7 nM.
In the case of “UCCAGACAUGAGGAUCACCCAUGUUCAUGCCUCGGAGGAUAUCUAUGGGUGGAGGACUUUAGAGAAGGCCGAUCCG”, the “apparent Kd” value in series [2] (setting [9]) came to 674 nM; in series [2] (setting [10]), 458 nM.
“GAACAUCGAGGAUAUACAUGAGGAUCACCCAUGUAUUAGAGGGUGCCCUAGCUCAAAAGUAGAAGGCGACAGGU”: the “apparent Kd” value in series [2] (setting [7]) was found to be 9.8 nM; in series [2] (setting [8]), 12.7 nM.
For the sequence “CUUGGAAGACAGAAGGGCAUCCACCCGGGACCAGCAGGAUAUGUCAACGGUAGCCGAAAACAUGAGGAUCACCCAUGUCAGAAG”, the entries for the “apparent Kd” value in series [2] (setting [9]) and in series [2] (setting [10]) were 75.8 nM and 30.1 nM, respectively.
For “GUGCUACAUGAGGAUCACCCAUGUGUGUAACAACAAGGAUAUGAUGCUUUGCCCGAAAGGUCAGAAGGUGUACGGC”, the “apparent Kd” value was determined as 12.9 nM in series [2] (setting [9]) and 11.1 nM in series [2] (setting [10]).
Consider “GGCGAUCAGUGAGGAUAUUCCGCGCAAAUACUAGAAGAAGGCACGUAUCAAGGGUUCAGAACAUGAGGAUCACCCAUGUCAAGC”, for which the “apparent Kd” value came out at 14 nM in series [2] (setting [9]) and 10.1 nM in series [2] (setting [10]).
Consider “ACUUGACAUGAGGAUCACCCAUGUGAUCCGUCAUUAGGAUAUCGAAGGUAUAUCACGCCUCGAGAAGGAAUAGCGG”, for which the “apparent Kd” value turned out to be 361 nM in series [2] (setting [9]) and 65.5 nM in series [2] (setting [10]).

Broadly, the apparent Kd is a dissociation constant that holds for the conditions of the assay.

The values are drawn from the EternaBench riboswitch data.
